For one data set, the system named is THP-1. Briefly: Ratio of intracellular to extracellular drug level in human THP1 cells at 250 mg/L after 24 hrs. The format is ADME, cell-based. The conditions noted are these: thp-1, 24 h. The gist of the method:
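THP-1 cells incubated 24 h at 250 mg/liter extracellular drug. Cell lysates assayed microbiologically with MSSA ATCC 25923; content expressed per mg total protein. Cellular/extracellular ratio calculated assuming cell volume of 5 μl per mg protein.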

The nature of data set [1]: Chemical stability of the compound assessed as compound remaining after 24 hrs in PBS buffer by HPLC analysis at pH 7.4. The format is physicochemical. To be noted: read-out: Activity. A digest of the protocol: (§1)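 Drug at 50 mg/liter initial concentration incubated 24 h at 37°C in buffered medium at pH 7.4 or 5.5. Remaining drug measured by HPLC signal disappearance; mobile phase 25 mM phosphate buffer pH 6.7 with acetonitrile (75:25).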

Data set [2] can be described thus: Chemical stability of the compound assessed as compound remaining after 24 hrs PBS buffer by HPLC analysis at pH 5.5. The format is physicochemical. The conditions noted are these: read-out: Activity. A digest of the protocol:
as §1

As for `C[C@@H](O)[C@H]1C(=O)N2C(C(=O)O)=C(SCCN=CN)C[C@H]12` [IMIPENEM ANHYDROUS], the Ratio in the data set on THP-1 was 0.05. Moreover, the values for the remaining at 24 h in data set [1] and in data set [2] were 39.3% and 30.5%, respectively.

With `C[C@@H](O)[C@H]1C(=O)N2C(C(=O)O)=C(S[C@@H]3CN[C@H](C(=O)N(C)C)C3)[C@H](C)[C@H]12` [MEROPENEM], the Ratio in the data set with THP-1 is given as 0.2. The remaining at 24 h came to 49.3% in data set [1] and 40.3% in data set [2].

As to `Cc1onc(-c2ccccc2)c1C(=O)N[C@@H]1C(=O)N2[C@@H]1SC(C)(C)[C@@H]2C(=O)O` [OXACILLIN], the Ratio in the data set on THP-1 stood at 0.2. Further, the remaining at 24 h worked out at 94.2% in data set [1] and 91.8% in data set [2].

Source of the values: ChEMBL document CHEMBL1649111, “Restoration of susceptibility of intracellular methicillin-resistant Staphylococcus aureus to beta-lactams: comparison of strains, cells, and antibiotics” (Antimicrob Agents Chemother, 2008).
